Laboratory results as given in ChEMBL document CHEMBL3102702, “Protein kinase and HDAC inhibitors from the endophytic fungus Epicoccum nigrum” (J Nat Prod, 2014).
pIC50: −log10 of the molar value.

Tests used:
[1] = target: Serine/threonine-protein kinase N1 (Homo sapiens, UniProt Q16512); assay: Inhibition of PRK1 (unknown origin)
[2] = target: Protein deacetylase HDAC6 (Homo sapiens, UniProt Q9UBN7); assay: Inhibition of recombinant HDAC6 (unknown origin) using Fluor-de-Lys-SIRT1 as substrate by fluorescence assay
[3] = target: ALK tyrosine kinase receptor (Homo sapiens, UniProt Q9UM73); assay: Inhibition of ALK (unknown origin)
[4] = target: Serine/threonine-protein kinase Nek6 (Homo sapiens, UniProt Q9HC98); assay: Inhibition of NEK6 (unknown origin)
Serine/threonine-protein kinase Nek6, sequence (Q9HC98 whole entry): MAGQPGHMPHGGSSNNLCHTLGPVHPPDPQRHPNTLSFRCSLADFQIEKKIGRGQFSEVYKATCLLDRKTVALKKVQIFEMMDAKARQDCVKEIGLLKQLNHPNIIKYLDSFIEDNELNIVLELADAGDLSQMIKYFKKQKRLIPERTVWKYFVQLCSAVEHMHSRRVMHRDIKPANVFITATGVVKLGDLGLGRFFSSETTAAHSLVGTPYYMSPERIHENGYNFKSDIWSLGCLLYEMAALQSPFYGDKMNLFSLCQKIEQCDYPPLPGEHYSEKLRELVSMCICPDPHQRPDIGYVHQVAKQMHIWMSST

[5] = target: Insulin-like growth factor 1 receptor (Homo sapiens, UniProt P08069); assay: Inhibition of IGF1R (unknown origin)
Histone deacetylase 2 = Histone deacetylase 2 (Homo sapiens, UniProt Q92769); assay: Inhibition of recombinant HDAC2 (unknown origin) using Fluor-de-Lys-SIRT1 as substrate by fluorescence assay
Histone deacetylase 1 = Histone deacetylase 1 (Homo sapiens, UniProt Q13547); assay: Inhibition of recombinant HDAC1 (unknown origin) using Fluor-de-Lys-SIRT1 as substrate by fluorescence assay
[6] = target: T1, NUAK family SNF1-like kinase 1 (Homo sapiens, UniProt O60285); assay: Inhibition of ARK5 (unknown origin)
T1 sequence (O60285 whole entry): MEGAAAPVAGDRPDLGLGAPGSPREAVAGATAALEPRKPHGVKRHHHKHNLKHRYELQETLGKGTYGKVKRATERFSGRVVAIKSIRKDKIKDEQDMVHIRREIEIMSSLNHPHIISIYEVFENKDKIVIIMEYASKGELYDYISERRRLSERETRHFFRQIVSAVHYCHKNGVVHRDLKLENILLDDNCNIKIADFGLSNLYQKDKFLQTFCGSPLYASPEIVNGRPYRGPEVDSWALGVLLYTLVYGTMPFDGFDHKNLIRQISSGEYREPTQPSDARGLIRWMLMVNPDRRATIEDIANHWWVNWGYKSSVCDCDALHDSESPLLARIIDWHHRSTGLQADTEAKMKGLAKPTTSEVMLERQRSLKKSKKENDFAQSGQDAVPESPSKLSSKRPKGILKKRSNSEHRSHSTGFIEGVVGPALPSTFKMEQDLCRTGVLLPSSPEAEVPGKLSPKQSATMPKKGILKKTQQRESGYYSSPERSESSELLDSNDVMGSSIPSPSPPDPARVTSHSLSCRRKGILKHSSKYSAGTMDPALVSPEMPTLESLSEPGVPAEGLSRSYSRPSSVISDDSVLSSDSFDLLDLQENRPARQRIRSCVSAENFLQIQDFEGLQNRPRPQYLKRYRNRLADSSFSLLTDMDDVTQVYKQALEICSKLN

[7] = target: Dual specificity mitogen-activated protein kinase kinase 1 (Homo sapiens, UniProt Q02750); assay: Inhibition of wild type MEK1 (unknown origin)
Dual specificity mitogen-activated protein kinase kinase 1, sequence (Q02750 whole entry): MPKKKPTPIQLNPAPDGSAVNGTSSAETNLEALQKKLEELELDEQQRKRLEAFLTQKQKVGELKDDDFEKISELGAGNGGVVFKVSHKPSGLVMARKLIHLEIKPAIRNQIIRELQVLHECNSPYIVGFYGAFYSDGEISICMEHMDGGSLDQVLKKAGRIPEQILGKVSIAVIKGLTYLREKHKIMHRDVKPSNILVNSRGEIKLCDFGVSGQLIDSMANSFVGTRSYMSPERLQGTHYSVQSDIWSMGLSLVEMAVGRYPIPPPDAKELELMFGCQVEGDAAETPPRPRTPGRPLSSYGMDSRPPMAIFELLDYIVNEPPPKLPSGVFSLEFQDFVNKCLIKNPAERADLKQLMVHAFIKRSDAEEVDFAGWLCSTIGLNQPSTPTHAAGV

[8] = target: Proto-oncogene tyrosine-protein kinase Src (Homo sapiens, UniProt P12931); assay: Inhibition of SRC (unknown origin)
Proto-oncogene tyrosine-protein kinase Src, sequence (P12931 2-536 limits assumed): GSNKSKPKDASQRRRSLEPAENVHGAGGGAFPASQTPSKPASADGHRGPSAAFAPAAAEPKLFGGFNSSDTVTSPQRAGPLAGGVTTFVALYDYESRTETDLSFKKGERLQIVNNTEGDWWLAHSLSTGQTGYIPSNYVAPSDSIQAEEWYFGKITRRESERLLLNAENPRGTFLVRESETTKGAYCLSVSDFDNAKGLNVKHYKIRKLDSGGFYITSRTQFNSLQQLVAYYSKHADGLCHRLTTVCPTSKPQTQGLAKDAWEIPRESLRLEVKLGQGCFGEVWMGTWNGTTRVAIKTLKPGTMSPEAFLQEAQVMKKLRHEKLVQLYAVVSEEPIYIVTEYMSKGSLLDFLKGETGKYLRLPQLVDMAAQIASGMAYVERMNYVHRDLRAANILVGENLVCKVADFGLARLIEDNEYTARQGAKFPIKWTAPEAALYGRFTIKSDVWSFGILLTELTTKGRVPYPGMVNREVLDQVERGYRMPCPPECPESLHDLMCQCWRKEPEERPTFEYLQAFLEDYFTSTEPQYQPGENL

[9] = target: Serine/threonine-protein kinase pim-1 (Homo sapiens, UniProt P11309); assay: Inhibition of PIM1 (unknown origin)
Serine/threonine-protein kinase pim-1, sequence (P11309 whole entry): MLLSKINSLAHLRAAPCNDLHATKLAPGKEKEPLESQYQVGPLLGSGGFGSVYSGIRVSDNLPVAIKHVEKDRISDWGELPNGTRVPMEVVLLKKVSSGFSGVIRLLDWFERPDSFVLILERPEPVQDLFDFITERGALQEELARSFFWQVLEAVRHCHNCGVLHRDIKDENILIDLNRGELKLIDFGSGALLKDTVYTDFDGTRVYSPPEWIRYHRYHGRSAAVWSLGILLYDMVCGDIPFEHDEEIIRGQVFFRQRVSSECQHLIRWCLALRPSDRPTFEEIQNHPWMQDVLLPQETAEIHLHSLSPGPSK

[10] = target: Polyamine deacetylase HDAC10 (Homo sapiens, UniProt Q969S8); assay: Inhibition of recombinant HDAC10 (unknown origin) using Fluor-de-Lys-SIRT1 as substrate by fluorescence assay
Histone deacetylase 8 = Histone deacetylase 8 (Homo sapiens, UniProt Q9BY41); assay: Inhibition of recombinant HDAC8 (unknown origin) using Fluor-de-Lys-HDAC8 as substrate by fluorescence assay
[11] = target: Hepatocyte growth factor receptor (Homo sapiens, UniProt P08581); assay: Inhibition of wild type MET (unknown origin)
[12] = target: T2, Serine/threonine-protein kinase Nek2 (Homo sapiens, UniProt P51955); assay: Inhibition of NEK2 (unknown origin)
T2 sequence (P51955 whole entry): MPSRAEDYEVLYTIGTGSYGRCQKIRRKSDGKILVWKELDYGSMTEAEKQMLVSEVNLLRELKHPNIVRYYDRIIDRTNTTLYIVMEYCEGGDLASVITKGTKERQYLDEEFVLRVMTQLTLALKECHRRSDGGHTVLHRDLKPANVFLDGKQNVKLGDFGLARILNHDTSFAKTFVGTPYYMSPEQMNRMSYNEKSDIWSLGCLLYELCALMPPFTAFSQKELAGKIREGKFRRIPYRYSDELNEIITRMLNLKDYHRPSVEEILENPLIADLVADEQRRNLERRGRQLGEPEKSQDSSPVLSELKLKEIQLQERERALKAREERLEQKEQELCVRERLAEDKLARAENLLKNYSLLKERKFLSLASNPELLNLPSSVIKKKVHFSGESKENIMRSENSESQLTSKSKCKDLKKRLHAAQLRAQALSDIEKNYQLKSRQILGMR

[13] = target: RAC-alpha serine/threonine-protein kinase (Homo sapiens, UniProt P31749); assay: Inhibition of AKT1 (unknown origin)
RAC-alpha serine/threonine-protein kinase, sequence (P31749 whole entry): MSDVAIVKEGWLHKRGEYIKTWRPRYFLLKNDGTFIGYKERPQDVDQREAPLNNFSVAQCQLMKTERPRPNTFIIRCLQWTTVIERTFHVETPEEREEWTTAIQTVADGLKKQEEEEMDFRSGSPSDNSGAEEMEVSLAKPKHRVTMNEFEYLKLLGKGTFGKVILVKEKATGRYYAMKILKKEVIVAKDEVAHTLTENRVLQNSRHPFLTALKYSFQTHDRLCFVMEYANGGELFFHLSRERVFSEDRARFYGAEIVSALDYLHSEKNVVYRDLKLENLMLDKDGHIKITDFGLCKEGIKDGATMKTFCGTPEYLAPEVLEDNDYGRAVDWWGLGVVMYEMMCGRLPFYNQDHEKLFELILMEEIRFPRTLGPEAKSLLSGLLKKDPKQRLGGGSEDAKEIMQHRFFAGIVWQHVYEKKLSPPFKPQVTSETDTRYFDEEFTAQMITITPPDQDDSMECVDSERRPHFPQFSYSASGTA

[14] = Antiproliferative activity against human U937 cells assessed as growth inhibition at 5 uM after 72 hrs; assay type: functional; settings: U-937, 72 h, read-out: GI
Outline: (§1)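 RAJI and U-937 cells from ATCC, grown in RPMI 1640 with 10% heat-inactivated fetal calf serum and 1% antibiotic–antimycotic at 37 °C, humid 5% CO2. Treated 72 h; DMSO-treated cells as negative control; proliferation measured by a previously described method.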

Aurora kinase B = Aurora kinase B (Homo sapiens, UniProt Q96GD4); assay: Inhibition of aurora-B (unknown origin)
Aurora kinase B, sequence (Q96GD4 whole entry): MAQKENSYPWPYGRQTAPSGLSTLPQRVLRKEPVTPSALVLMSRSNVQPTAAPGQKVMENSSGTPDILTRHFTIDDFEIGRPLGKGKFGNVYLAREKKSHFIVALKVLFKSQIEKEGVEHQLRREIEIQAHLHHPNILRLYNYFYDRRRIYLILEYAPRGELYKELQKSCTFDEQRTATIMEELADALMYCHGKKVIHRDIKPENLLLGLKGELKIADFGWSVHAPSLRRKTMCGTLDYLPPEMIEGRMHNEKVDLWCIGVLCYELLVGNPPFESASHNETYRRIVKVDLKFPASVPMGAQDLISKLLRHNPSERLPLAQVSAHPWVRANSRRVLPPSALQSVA

Focal adhesion kinase 1 = Focal adhesion kinase 1 (Homo sapiens, UniProt Q05397); assay: Inhibition of FAK (unknown origin)
Focal adhesion kinase 1, sequence (Q05397 whole entry): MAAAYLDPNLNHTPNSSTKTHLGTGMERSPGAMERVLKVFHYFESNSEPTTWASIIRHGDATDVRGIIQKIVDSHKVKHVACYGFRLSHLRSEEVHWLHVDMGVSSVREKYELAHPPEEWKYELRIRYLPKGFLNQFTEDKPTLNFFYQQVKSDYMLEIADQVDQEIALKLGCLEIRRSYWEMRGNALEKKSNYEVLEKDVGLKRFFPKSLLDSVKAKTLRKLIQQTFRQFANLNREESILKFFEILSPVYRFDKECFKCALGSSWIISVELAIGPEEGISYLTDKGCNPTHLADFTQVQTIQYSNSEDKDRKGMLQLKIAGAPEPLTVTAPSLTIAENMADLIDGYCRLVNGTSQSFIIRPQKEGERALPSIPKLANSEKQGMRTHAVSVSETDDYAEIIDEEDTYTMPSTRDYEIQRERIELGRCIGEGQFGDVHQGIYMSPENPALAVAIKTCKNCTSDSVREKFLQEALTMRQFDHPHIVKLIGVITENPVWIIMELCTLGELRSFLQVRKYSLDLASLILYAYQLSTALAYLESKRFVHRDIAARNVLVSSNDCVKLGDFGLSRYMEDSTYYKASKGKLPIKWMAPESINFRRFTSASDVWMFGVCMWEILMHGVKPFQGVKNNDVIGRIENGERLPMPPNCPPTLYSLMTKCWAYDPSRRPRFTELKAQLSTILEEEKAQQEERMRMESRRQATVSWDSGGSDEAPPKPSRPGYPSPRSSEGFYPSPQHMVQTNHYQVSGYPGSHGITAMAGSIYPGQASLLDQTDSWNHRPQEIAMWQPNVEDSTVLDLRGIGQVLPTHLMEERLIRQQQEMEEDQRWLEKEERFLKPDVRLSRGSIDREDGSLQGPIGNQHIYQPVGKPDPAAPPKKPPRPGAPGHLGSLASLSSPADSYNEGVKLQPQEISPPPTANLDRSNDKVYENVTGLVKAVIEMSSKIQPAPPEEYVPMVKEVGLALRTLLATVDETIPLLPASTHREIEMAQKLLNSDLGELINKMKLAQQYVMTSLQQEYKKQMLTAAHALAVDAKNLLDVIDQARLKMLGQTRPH

PBMC = assay: Cytotoxicity against PBMC (unknown origin) assessed as growth inhibition after 48 hrs; assay type: cell-based
Outline: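 PBMCs isolated by a prior method, cultured in RPMI 1640 with 10% heat-inactivated FCS and 1% antibiotic–antimycotic at 37 °C, 5% CO2. Viability read after 48 h treatment, against DMSO-treated controls.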

[15] = target: T3, Tyrosine-protein kinase receptor UFO (Homo sapiens, UniProt P30530); assay: Inhibition of AXL (unknown origin)
T3 sequence (P30530 whole entry): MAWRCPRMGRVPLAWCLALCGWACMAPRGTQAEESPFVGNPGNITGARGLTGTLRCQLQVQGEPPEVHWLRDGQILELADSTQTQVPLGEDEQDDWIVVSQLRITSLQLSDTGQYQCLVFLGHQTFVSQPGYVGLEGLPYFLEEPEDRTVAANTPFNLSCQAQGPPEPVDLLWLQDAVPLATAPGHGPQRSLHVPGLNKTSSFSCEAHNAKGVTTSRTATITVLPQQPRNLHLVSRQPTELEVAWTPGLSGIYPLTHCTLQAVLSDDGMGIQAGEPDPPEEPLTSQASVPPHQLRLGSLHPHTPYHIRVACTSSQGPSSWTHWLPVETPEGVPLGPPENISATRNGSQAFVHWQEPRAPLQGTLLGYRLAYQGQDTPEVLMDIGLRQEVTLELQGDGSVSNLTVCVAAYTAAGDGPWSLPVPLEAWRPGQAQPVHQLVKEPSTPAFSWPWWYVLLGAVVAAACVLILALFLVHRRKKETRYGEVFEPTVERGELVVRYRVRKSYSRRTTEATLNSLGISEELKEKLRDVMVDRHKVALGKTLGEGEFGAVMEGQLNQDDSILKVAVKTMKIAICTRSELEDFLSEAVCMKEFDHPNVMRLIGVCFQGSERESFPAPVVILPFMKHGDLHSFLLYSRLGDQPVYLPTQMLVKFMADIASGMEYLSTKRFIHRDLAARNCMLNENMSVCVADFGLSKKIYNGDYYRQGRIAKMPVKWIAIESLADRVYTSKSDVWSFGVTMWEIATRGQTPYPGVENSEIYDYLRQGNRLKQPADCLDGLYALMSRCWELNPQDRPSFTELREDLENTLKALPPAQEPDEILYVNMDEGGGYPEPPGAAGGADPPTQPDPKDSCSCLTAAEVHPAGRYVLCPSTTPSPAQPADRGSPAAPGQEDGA

[16] = target: Serine/threonine-protein kinase PLK1 (Homo sapiens, UniProt P53350); assay: Inhibition of PLK1 (unknown origin)
Serine/threonine-protein kinase PLK1, sequence (P53350 whole entry): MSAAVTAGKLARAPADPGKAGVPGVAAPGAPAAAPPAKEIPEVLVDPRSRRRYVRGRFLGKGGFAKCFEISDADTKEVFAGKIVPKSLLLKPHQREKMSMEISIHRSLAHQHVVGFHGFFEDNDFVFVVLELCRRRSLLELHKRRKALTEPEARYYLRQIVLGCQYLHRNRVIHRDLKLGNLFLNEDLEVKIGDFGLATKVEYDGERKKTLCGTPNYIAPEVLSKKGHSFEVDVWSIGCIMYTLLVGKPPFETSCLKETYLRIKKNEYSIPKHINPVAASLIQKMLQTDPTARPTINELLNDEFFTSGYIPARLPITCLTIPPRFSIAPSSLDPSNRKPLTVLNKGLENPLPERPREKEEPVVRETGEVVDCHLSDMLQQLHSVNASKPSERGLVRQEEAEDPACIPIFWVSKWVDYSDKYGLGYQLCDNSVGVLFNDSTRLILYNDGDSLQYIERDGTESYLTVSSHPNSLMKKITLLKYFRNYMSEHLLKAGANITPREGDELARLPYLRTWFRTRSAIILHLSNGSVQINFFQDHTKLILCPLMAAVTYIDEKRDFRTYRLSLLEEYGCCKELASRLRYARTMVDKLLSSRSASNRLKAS

[17] = target: Vascular endothelial growth factor receptor 2 (Homo sapiens, UniProt P35968); assay: Inhibition of VEGFR2 (unknown origin)
Histone deacetylase = assay: Inhibition of HDAC in human K562 cell extract using Fluor-de-Lys deacetylase as substrate preincubated for 45 mins measured after 15 mins by fluorescence assay; assay type: protein assay
Histone deacetylase 11 = Histone deacetylase 11 (Homo sapiens, UniProt Q96DB2); assay: Inhibition of recombinant HDAC11 (unknown origin) using Fluor-de-Lys-SIRT1 as substrate by fluorescence assay
Raji [18] = assay: Antiproliferative activity against human Raji cells assessed as growth inhibition at 5 uM after 72 hrs; assay type: functional; settings: read-out: GI; outline: as §1
Histone deacetylase 3 = Histone deacetylase 3 (Homo sapiens, UniProt O15379); assay: Inhibition of recombinant HDAC3 (unknown origin) using Fluor-de-Lys-SIRT1 as substrate by fluorescence assay
Raji [19] = assay: Antiproliferative activity against human Raji cells assessed as growth inhibition at 25 uM after 72 hrs; assay type: functional; settings: read-out: GI; outline: as §1
[20] = Antiproliferative activity against human U937 cells assessed as growth inhibition at 25 uM after 72 hrs; assay type: functional; settings: U-937, 72 h, read-out: GI; outline: as §1

Serine/threonine-protein kinase N1, sequence (Q16512 whole entry): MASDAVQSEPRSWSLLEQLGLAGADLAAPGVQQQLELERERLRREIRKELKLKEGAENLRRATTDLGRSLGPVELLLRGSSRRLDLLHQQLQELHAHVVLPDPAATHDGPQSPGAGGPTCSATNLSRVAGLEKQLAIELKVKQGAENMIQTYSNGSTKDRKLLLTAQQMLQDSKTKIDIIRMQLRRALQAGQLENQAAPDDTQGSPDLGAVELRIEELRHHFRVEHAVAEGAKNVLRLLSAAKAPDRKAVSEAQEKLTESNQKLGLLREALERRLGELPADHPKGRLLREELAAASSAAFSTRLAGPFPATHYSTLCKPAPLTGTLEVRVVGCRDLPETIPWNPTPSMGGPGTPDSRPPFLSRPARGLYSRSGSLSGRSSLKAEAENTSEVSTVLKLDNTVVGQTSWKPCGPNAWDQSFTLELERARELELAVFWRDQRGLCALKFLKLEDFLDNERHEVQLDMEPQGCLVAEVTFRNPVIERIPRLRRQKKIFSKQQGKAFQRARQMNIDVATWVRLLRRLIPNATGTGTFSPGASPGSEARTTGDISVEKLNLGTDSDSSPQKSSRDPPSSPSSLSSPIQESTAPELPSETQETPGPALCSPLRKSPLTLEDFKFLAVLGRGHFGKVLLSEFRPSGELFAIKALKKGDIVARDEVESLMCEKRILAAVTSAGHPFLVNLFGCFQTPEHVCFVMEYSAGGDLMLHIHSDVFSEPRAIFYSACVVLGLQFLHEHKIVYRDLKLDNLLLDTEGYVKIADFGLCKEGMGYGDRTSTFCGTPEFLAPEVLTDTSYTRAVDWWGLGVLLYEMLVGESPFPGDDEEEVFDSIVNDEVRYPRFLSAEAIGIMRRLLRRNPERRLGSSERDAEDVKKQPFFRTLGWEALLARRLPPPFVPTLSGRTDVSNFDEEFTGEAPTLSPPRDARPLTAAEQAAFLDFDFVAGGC

Row | SMILES | pIC50 [1] | pIC50 [2] | pIC50 [3] | pIC50 [4] | pIC50 [5] | pIC50 (Histone deacetylase 2) | pIC50 (Histone deacetylase 1) | pIC50 [6] | pIC50 [7] | pIC50 [8] | pIC50 [9] | pIC50 [10] | pIC50 [11] | pIC50 [12] | pIC50 [13] | pIC50 (Aurora kinase B) | pIC50 (Focal adhesion kinase 1) | pIC50 [15] | pIC50 [16] | pIC50 [17] | also measured
1 | Cc1c(O)c(O)c2c(c1C=O)[C@@H]1O[C@H](O2)c2c(C)c(O)c(O)c(O)c2C1=O (racemic) | 5.35 | 5.34 | 6.74 | 6.28 | 7.15 | 5.00 | 5.07 | 5.60 | < 4.52 | 6.43 | 5.51 | 5.08 | 6.24 | 5.74 | 5.67 | 5.60 | 6.38 | 6.80 | 5.50 | 6.49 | pIC50 (Histone deacetylase 8): 5.80; inhibition of growth at 5 µM [14]: 32%; Activity (PBMC): Non-toxic; IC50 (Histone deacetylase): 9.8 µM; pIC50 (Histone deacetylase 11): 4.93; inhibition of growth at 5 µM (Raji [18]): 50%; pIC50 (Histone deacetylase 3): 4.91
2 | COCc1c(C)c(O)c(O)c(O)c1C=O | < 4.52 | – | 5.03 | < 4.52 | 5.46 | – | – | < 4.52 | < 4.52 | 4.70 | < 4.52 | – | < 4.52 | < 4.52 | < 4.52 | 4.69 | 4.69 | 4.96 | < 4.52 | < 4.52 | –
3 | Cc1c(O)c(O)c(O)c(C=O)c1-c1cc2c(C=O)c(C)c(O)c(O)c2o1 | 5.05 | 5.19 | 6.60 | 5.73 | 6.82 | 5.04 | 5.06 | 5.42 | < 4.52 | 6.31 | 5.35 | 5.09 | 5.95 | 5.42 | 5.39 | 5.14 | 6.10 | 6.66 | 5.20 | 6.41 | inhibition of growth at 25 µM (Raji [19]): 55%; pIC50 (Histone deacetylase 8): 5.68; inhibition of growth at 25 µM [20]: 30%; Activity (PBMC): Non-toxic; IC50 (Histone deacetylase): 14.2 µM; pIC50 (Histone deacetylase 11): 4.89; pIC50 (Histone deacetylase 3): 5.16
4 | O=c1c(O)c(-c2ccc(O)c(O)c2)oc2cc(O)cc(O)c12 [QUERCETIN] | 5.24 | – | 5.48 | 5.37 | 6.52 | – | – | 5.29 | < 5.00 | 6.92 | – | – | 6.24 | 5.24 | 5.27 | 6.04 | 5.92 | 6.02 | – | – | –

The next lines start with results.

Row | pIC50 [1] | pIC50 [2] | pIC50 [3] | pIC50 [4] | pIC50 [5] | pIC50 (Histone deacetylase 2) | pIC50 (Histone deacetylase 1) | pIC50 [6] | pIC50 [7] | pIC50 [8] | pIC50 [9] | pIC50 [10] | pIC50 [11] | pIC50 [12] | pIC50 [13] | pIC50 (Aurora kinase B) | pIC50 (Focal adhesion kinase 1) | pIC50 [15] | pIC50 [16] | pIC50 [17] | SMILES | also measured
5 | < 4.52 | – | 5.01 | < 4.52 | 5.69 | – | – | 4.53 | < 4.52 | 4.90 | < 4.52 | – | 5.02 | 4.93 | < 4.52 | 4.65 | 4.79 | 5.19 | < 4.52 | 4.58 | COC1OC(=O)c2c(O)c(O)c(O)c(C)c21 (racemic) | –
6 | 4.73 | – | 5.30 | 4.87 | 6.25 | – | – | 5.00 | < 4.00 | 5.45 | 4.67 | – | 5.06 | 5.18 | 4.63 | 5.06 | 5.12 | 5.61 | 4.93 | 5.22 | Cc1c(O)c(O)c(O)c2c1COC2=O | –
